From paper PMC411066 (BMC Medicine, 2004)
Values joined by “and” are separate entries in the source; they are usually repeats but may differ in a detail not shown here. Equal entries are not always repeated.

Experiments:
[1] = Serum digoxin; assay type: in vivo, human
Outline: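 Trough serum samples at steady state from 618 digoxin-monitoring patients, assayed by fluorescence polarization immunoassay. Orally given comedications were classed as P-gp inhibitors by PubMed search: Class I, documented in vivo effect on digoxin kinetics; Class II, in vitro inhibition only. Means ± SE from a General Linear Model adjusted for age, sex, digoxin dose and total prescribed drugs, covariates at their means.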

[2] = system: P-gp; conditions: cited from earlier work

| Compound | Adjusted S-digoxin mean ± SE ([1]; patients taking one Class I P-gp inhibitor, N = 96) | Adjusted S-digoxin mean ± SE ([1]; patients taking one P-gp inhibitor, N = 204, multivariate) | S-digoxin with Class II P-gp inhibitors compared with no P-gp inhibitors ([1]; patients taking one or two Class II P-gp inhibitors, differences not significant in the multivariate model) | Adjusted S-digoxin mean ± SE ([1]; patients taking three P-gp inhibitors, N = 8, multivariate) | Adjusted S-digoxin mean ± SE ([1]; patients taking two Class I P-gp inhibitors, N = 17) | Adjusted S-digoxin mean ± SE ([1]; patients taking two P-gp inhibitors, N = 78, multivariate) | S-digoxin mean ± SE ([1]; patients with concomitant P-gp inhibitors, all patients on spironolactone excluded) | Adjusted S-digoxin mean ± SE ([1]; patients with ≥ 1 P-gp inhibitor, N = 290, adjusted for age, sex, digoxin dose and total number of prescribed drugs) | In vitro P-gp inhibition [2] |
| --- | --- | --- | --- | --- | --- | --- | --- | --- | --- |
| C[C@H]1O[C@@H](O[C@H]2[C@@H](O)C[C@H](O[C@H]3[C@@H](O)C[C@H](O[C@H]4CC[C@@]5(C)[C@H](CC[C@@H]6[C@@H]5C[C@@H](O)[C@]5(C)[C@@H](C7=CC(=O)OC7)CC[C@]65O)C4)O[C@@H]3C)O[C@@H]2C)C[C@H](O)[C@@H]1O [digoxin] | 1.65 ± 0.07 nmol/L | 1.51 ± 0.05 nmol/L | tended to have elevated S-digoxin levels | 2.00 ± 0.25 nmol/L | 1.83 ± 0.07 nmol/L and 1.83 ± 0.17 nmol/L | 1.59 ± 0.08 nmol/L | 1.46 ± 0.05 nmol/L | 1.55 ± 0.04 nmol/L | – |
| CC[C@H](C)C(=O)O[C@H]1C[C@H](O)C=C2C=C[C@H](C)[C@H](CC[C@@H](O)C[C@@H](O)CC(=O)O)[C@H]21 [pravastatin] | – | – | – | – | – | – | – | – | not an in vitro P-gp inhibitor |
